The first data set concerns HASMC. Put plainly: Toxicity in HASMC assessed as cell viability using calcein AM and ethidium homodimer-1 by LIVE/DEAD assay. It is filed as cell-based. As to conditions: human. In short, it runs like this:
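HASMCs in black plates were exposed for 96 h to compound at 0.1–20 µM in medium with 1% DMSO. Floating dead cells were pelleted, washed in PBS and returned to their wells. Cells were stained with Eth-1 (0.5 µM) and calcein AM (0.25 µM) for 45 min at room temperature, then read at ex/em 495/530 and 528/645 nm. Triplicate; t-test versus vehicle.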
`CCCCCCNc1cccc(NCCCCCC)c1[N+](=O)[O-]`: the Activity result was “Non-toxic”.

With `CCCCCCCNc1cccc(NCCCCCCC)c1[N+](=O)[O-]`, the Activity entry is recorded as “Non-toxic”.

For `CCCCCCCCNc1cccc(NCCCCCCCC)c1[N+](=O)[O-]`, the Activity entry was “Non-toxic”.

Take `CCCCCCCCCCNc1cccc(NCCCCCCCCCC)c1[N+](=O)[O-]`: the Activity entry is reported as “Toxic”.

Regarding `CCCCCCNc1ccc([N+](=O)[O-])c(NCCCCCC)c1`, the Activity entry is “Non-toxic”.

In the case of `CCCCCCCCCNc1ccc([N+](=O)[O-])c(NCCCCCCCCC)c1`, the Activity entry is “Non-toxic”.

As for `CCCCCCCCNc1ccc([N+](=O)[O-])c(NCCCCCCCC)c1`, the Activity result is recorded as “Non-toxic”.

In the case of `CCCCCCCCCNc1cccc(NCCCCCCCCC)c1[N+](=O)[O-]`, the Activity entry is given as “Toxic”.

As to `CCCCCCCNc1ccc([N+](=O)[O-])c(NCCCCCCC)c1`, the Activity result is reported as “Non-toxic”.

Take `CCCCCCCCCCNc1ccc([N+](=O)[O-])c(NCCCCCCCCCC)c1`: the Activity result was “Non-toxic”.

System in the next data set: not listed separately
Briefly: Toxicity in HASMC assessed as cell viability at 10 uM after 96 hrs by MTT assay relative to control. It counts as cell-based. As to conditions: human, HASMC cells; read-out: Activity. In short, it runs like this:
(§1)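 Serum-starved HASMCs (3000–3500 cells/well) received compound in complete SMC medium (2% FBS) with 1% DMSO at 0.1, 1, 5, 10 or 20 µM for 48 h. Fresh medium was then added and cells grew a further 48 h (96 h total). MTT 4–6 h at 37 °C, solubilized, A570 as % of medium-only control; 1% DMSO vehicle; triplicate; t-test versus vehicle.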
For the compound `CCCCCCNc1cccc(NCCCCCC)c1[N+](=O)[O-]`, the viability at 96 h, 10 µM turned out to be 81%.

For `CCCCCCCNc1cccc(NCCCCCCC)c1[N+](=O)[O-]`, the viability at 96 h, 10 µM came out at 81%.

For `CCCCCCCCNc1cccc(NCCCCCCCC)c1[N+](=O)[O-]`, the viability at 96 h, 10 µM amounted to 83.2%.

Take `CCCCCCCCCCNc1cccc(NCCCCCCCCCC)c1[N+](=O)[O-]`: the viability at 96 h, 10 µM amounted to 69%.

For `CCCCCCNc1ccc([N+](=O)[O-])c(NCCCCCC)c1`, the viability at 96 h, 10 µM is 85.9%.

Turning to `CCCCCCCCCNc1ccc([N+](=O)[O-])c(NCCCCCCCCC)c1`, the viability at 96 h, 10 µM came to 84.5%.

On to `CCCCCCCCNc1ccc([N+](=O)[O-])c(NCCCCCCCC)c1`, for which the viability at 96 h, 10 µM turned out to be 84%.

Turning to `CCCCCCCCCNc1cccc(NCCCCCCCCC)c1[N+](=O)[O-]`, the viability at 96 h, 10 µM is 73%.

As to `CCCCCCCNc1ccc([N+](=O)[O-])c(NCCCCCCC)c1`, the viability at 96 h, 10 µM came to 86%.

`CCCCCCCCCCNc1ccc([N+](=O)[O-])c(NCCCCCCCCCC)c1`: the viability at 96 h, 10 µM was found to be 84%.

System in the next data set: not listed separately
Briefly: Toxicity in HASMC assessed as cell viability at 1 uM after 96 hrs by MTT assay relative to control. It is filed as cell-based. As to conditions: human, HASMC cells; read-out: Activity. Put shortly: as §1
For orientation: Tetrazolium dyes change colour on reduction, which living cells bring about.
Consider `CCCCCCNc1cccc(NCCCCCC)c1[N+](=O)[O-]`, for which the viability at 96 h, 1 µM was found to be 82%.

For the compound `CCCCCCCNc1cccc(NCCCCCCC)c1[N+](=O)[O-]`, the viability at 96 h, 1 µM was 80%.

For the compound `CCCCCCCCNc1cccc(NCCCCCCCC)c1[N+](=O)[O-]`, the viability at 96 h, 1 µM is 89.7%.

For the compound `CCCCCCCCCCNc1cccc(NCCCCCCCCCC)c1[N+](=O)[O-]`, the viability at 96 h, 1 µM came to 75.5%.

As for `CCCCCCNc1ccc([N+](=O)[O-])c(NCCCCCC)c1`, the viability at 96 h, 1 µM turned out to be 86.1%.

On to `CCCCCCCCCNc1ccc([N+](=O)[O-])c(NCCCCCCCCC)c1`, for which the viability at 96 h, 1 µM was 86.3%.

Regarding `CCCCCCCCNc1ccc([N+](=O)[O-])c(NCCCCCCCC)c1`, the viability at 96 h, 1 µM was 89.6%.

Regarding `CCCCCCCCCNc1cccc(NCCCCCCCCC)c1[N+](=O)[O-]`, the viability at 96 h, 1 µM turned out to be 78%.

Take `CCCCCCCNc1ccc([N+](=O)[O-])c(NCCCCCCC)c1`: the viability at 96 h, 1 µM is 87%.

Regarding `CCCCCCCCCCNc1ccc([N+](=O)[O-])c(NCCCCCCCCCC)c1`, the viability at 96 h, 1 µM is 87.4%.

System in another data set: not listed separately
Briefly: Toxicity in HASMC assessed as cell viability at 20 uM after 96 hrs by MTT assay relative to control. It is filed as cell-based. Particulars: human, HASMC cells; read-out: Activity. In short, it runs like this:
as §1
Regarding `CCCCCCNc1cccc(NCCCCCC)c1[N+](=O)[O-]`, the viability at 96 h, 20 µM is 81%.

`CCCCCCCNc1cccc(NCCCCCCC)c1[N+](=O)[O-]`: the viability at 96 h, 20 µM was 80%.

In the case of `CCCCCCCCNc1cccc(NCCCCCCCC)c1[N+](=O)[O-]`, the viability at 96 h, 20 µM was determined as 82.8%.

For `CCCCCCCCCCNc1cccc(NCCCCCCCCCC)c1[N+](=O)[O-]`, the viability at 96 h, 20 µM came to 65%.

For `CCCCCCNc1ccc([N+](=O)[O-])c(NCCCCCC)c1`, the viability at 96 h, 20 µM amounted to 87%.

In the case of `CCCCCCCCCNc1ccc([N+](=O)[O-])c(NCCCCCCCCC)c1`, the viability at 96 h, 20 µM was determined as 86%.

Regarding `CCCCCCCCNc1ccc([N+](=O)[O-])c(NCCCCCCCC)c1`, the viability at 96 h, 20 µM was 85.4%.

With `CCCCCCCCCNc1cccc(NCCCCCCCCC)c1[N+](=O)[O-]`, the viability at 96 h, 20 µM came out at 68%.

For `CCCCCCCNc1ccc([N+](=O)[O-])c(NCCCCCCC)c1`, the viability at 96 h, 20 µM amounted to 85.6%.

With `CCCCCCCCCCNc1ccc([N+](=O)[O-])c(NCCCCCCCCCC)c1`, the viability at 96 h, 20 µM worked out at 84%.

System in a further data set: not listed separately
Put plainly: Toxicity in HASMC assessed as cell viability at 5 uM after 96 hrs by MTT assay relative to control. It is filed as cell-based. Particulars: human, HASMC cells; read-out: Activity. In short, it runs like this: as §1
For `CCCCCCNc1cccc(NCCCCCC)c1[N+](=O)[O-]`, the viability at 96 h, 5 µM was found to be 84%.

In the case of `CCCCCCCNc1cccc(NCCCCCCC)c1[N+](=O)[O-]`, the viability at 96 h, 5 µM was found to be 82%.

As for `CCCCCCCCNc1cccc(NCCCCCCCC)c1[N+](=O)[O-]`, the viability at 96 h, 5 µM came out at 82.9%.

On to `CCCCCCCCCCNc1cccc(NCCCCCCCCCC)c1[N+](=O)[O-]`, for which the viability at 96 h, 5 µM worked out at 70%.

Consider `CCCCCCNc1ccc([N+](=O)[O-])c(NCCCCCC)c1`, for which the viability at 96 h, 5 µM worked out at 84%.

Regarding `CCCCCCCCCNc1ccc([N+](=O)[O-])c(NCCCCCCCCC)c1`, the viability at 96 h, 5 µM amounted to 86%.

Consider `CCCCCCCCNc1ccc([N+](=O)[O-])c(NCCCCCCCC)c1`, for which the viability at 96 h, 5 µM was 87.2%.

As to `CCCCCCCCCNc1cccc(NCCCCCCCCC)c1[N+](=O)[O-]`, the viability at 96 h, 5 µM was found to be 75%.

With `CCCCCCCNc1ccc([N+](=O)[O-])c(NCCCCCCC)c1`, the viability at 96 h, 5 µM came to 87.6%.

`CCCCCCCCCCNc1ccc([N+](=O)[O-])c(NCCCCCCCCCC)c1`: the viability at 96 h, 5 µM amounted to 88%.

System in a further data set: not listed separately
Put plainly: Toxicity in HASMC assessed as cell viability at 0.1 uM after 96 hrs by MTT assay relative to control. As to conditions: human, HASMC cells; read-out: Activity. It counts as cell-based. In short, it runs like this: as §1
In the case of `CCCCCCNc1cccc(NCCCCCC)c1[N+](=O)[O-]`, the viability at 96 h, 0.1 µM was 82.2%.

With `CCCCCCCNc1cccc(NCCCCCCC)c1[N+](=O)[O-]`, the viability at 96 h, 0.1 µM turned out to be 81.6%.

On to `CCCCCCCCNc1cccc(NCCCCCCCC)c1[N+](=O)[O-]`, for which the viability at 96 h, 0.1 µM turned out to be 86.2%.

`CCCCCCCCCCNc1cccc(NCCCCCCCCCC)c1[N+](=O)[O-]`: the viability at 96 h, 0.1 µM is 76.8%.

As for `CCCCCCNc1ccc([N+](=O)[O-])c(NCCCCCC)c1`, the viability at 96 h, 0.1 µM is 85.1%.

Take `CCCCCCCCCNc1ccc([N+](=O)[O-])c(NCCCCCCCCC)c1`: the viability at 96 h, 0.1 µM was 87%.

In the case of `CCCCCCCCNc1ccc([N+](=O)[O-])c(NCCCCCCCC)c1`, the viability at 96 h, 0.1 µM was determined as 84.6%.

In the case of `CCCCCCCCCNc1cccc(NCCCCCCCCC)c1[N+](=O)[O-]`, the viability at 96 h, 0.1 µM was 82%.

Turning to `CCCCCCCNc1ccc([N+](=O)[O-])c(NCCCCCCC)c1`, the viability at 96 h, 0.1 µM was 88.3%.

Consider `CCCCCCCCCCNc1ccc([N+](=O)[O-])c(NCCCCCCCCCC)c1`, for which the viability at 96 h, 0.1 µM was 89%.

Values taken from ChEMBL document CHEMBL2346638, “Secondary amines containing one aromatic nitro group: preparation, nitrosation, sustained nitric oxide release, and the synergistic effects of released nitric oxide and an arginase inhibitor on vascular smooth muscle cell proliferation” (Bioorg Med Chem, 2013).
